Records with an inconclusive call do not appear.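 How the source made its calls, unless noted: active means growth inhibition above 25% in both replicates, a cutoff set 3 SD above the mean; inconclusive means above 25% in only one replicate; inactive means the rest.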
Assays:
[1] = S. cerevisiae growth inhibition in permissive medium (OD615), pilot counter-assay for S. cerevisiae lifespan shortening project, permissive growth control (AID 705); conditions: OD615, 24 h, at 10 µM, active compounds read high
Method in brief: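 System: engineered DeaD yeast; Medium: permissive raffinose/galactose medium; Compound dosing: 10 µM single dose, 0.25% DMSO; Incubation: 4 h cell pre-growth, 24 h exposure at 30 °C; Technique: OD at 615 nm; Evaluation: growth inhibition from lowered OD615 after 24 h.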

[2] = S. cerevisiae growth inhibition in restrictive medium, OD615, pilot screen, restrictive growth control, yeast lifespan reduction project (AID 706;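 active means growth inhibition above a set limit, 3 SD over mean compound inhibition, in both replicates, cut at about 43% in these data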;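 further: modified DeaD lifespan yeast strain shifted to restrictive glucose medium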); conditions: OD615, 48 h, at 10 µM, active compounds read high
Method in brief: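 Material: modified S. cerevisiae; buffer or medium: CSMM-D glucose medium; doses: one concentration, 10 µM final, 0.25% DMSO; incubation: 48 h compound exposure at 30 °C; detection: optical density at 615 nm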

[3] = doxorubicin toxicity protection in MRP-1 cells – H69AR cells, CellTiter-Glo, duplicate, MRP-1 activator project, pilot screen (AID 807;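 active means viability increase at or above a cutoff of the median across tested compounds plus 3 SD, cut at about 8.5% in these data, passing the limit was not always enough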;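 further: compound pretreatment 18-22 h then 72 h combined with doxorubicin; 0% = doxorubicin alone and 100% = vehicle without doxorubicin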); conditions: H69AR viability with doxorubicin, CellTiter-Glo luminescence; at 10 µM; active compounds read high
[4] = viability of HCT116 without oncogenic beta-catenin – human colon tumor cells, pilot screen (AID 823;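 active means cell viability at or below a set limit in both duplicate runs, the limit being the all-compound median minus 4 SD, cut at about 23% in these data, passing the limit was not always enough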;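 further: 0% = wells killed by 20 µM Hyamine and 100% = untreated DMSO cell wells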); conditions: HCT116 beta-catenin knockout viability, CellTiter-Glo, 60 h; at 10 µM; active compounds read low
[5] = viability of PTEN-null HCT116 cells – cell-based, HCT116 clonal line, CellTiter-Glo, pilot screen (AID 824;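 active means viability at or below 27.92% in each of two runs, the all-compound median minus 4 SD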;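 further: 0% = 20 µM Hyamine control and 100% = vehicle cell control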); conditions: HCT116 PTEN-deleted viability, 60 h, at 10 µM, active compounds read low
[6] = RAM pathway blockade in budding yeast – dse1pr::URA3 reporter, 5-FOA selection, pilot screen (AID 869;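 active means inhibition over a set limit, the all-compound mean plus 3 SD, in both replicate runs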;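 further: 0% = DMSO wells with no growth and 100% = 10 µM 1-NA-PP1 with full growth; RAM network block rescues cells from 5-FOA so hits raise OD615 growth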); conditions: S. cerevisiae dse1pr::URA3 5-FOA growth, OD615, 2 d; at 10 µM; active compounds read high; strain carries analog-sensitive mutant Cbk1 kinase
[7] = RAM signaling pathway blockade in yeast – S. cerevisiae, Pdr1DBD-CYC8 efflux-inhibited sensitized strain, primary screen (AID 1298;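 active means RAM network inhibition above 8.4% in each of two replicates, 3 SD over the compound average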;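 further: 0% = DMSO untreated cells without growth and 100% = 10 µM 1-NA-PP1 full growth; higher means more yeast growth rescued from 5-FOA killing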); conditions: S. cerevisiae cbk1-as DSE1-URA3 strain, 5-FOA growth OD615, 2 d; at 50 µM; active compounds read high

CCOC(=O)c1cnn2c(C(F)(F)F)cc(-c3ccccc3)nc12
inactive: growth inhibition [1] -6.86% | growth inhibition [2] -9.75% | viability increase [3] -3.13% | viability [4] 84% | viability [5] 86.9% | inhibition [6] 2.29% | RAM network inhibition [7] 2.4%

CC(=O)c1cc(F)c(N2CCN(CCC#N)CC2)cc1C
inactive: growth inhibition [1] -3.07% | growth inhibition [2] -19.6% | viability increase [3] -0.38% | viability [4] 105% | viability [5] 81.3% | inhibition [6] 0.35% | RAM network inhibition [7] 0.47%

CCCCN(CC)CCNC(=O)c1cc2c(=O)n(C)c3ccccc3c2n1C
inactive: growth inhibition [1] 2.65% | growth inhibition [2] -6.07% | viability increase [3] -5.86% | viability [4] 49% | viability [5] 48.6% | inhibition [6] 0.8% | RAM network inhibition [7] 0.41%

CN(CC(CC(=O)Nc1nncs1)c1ccccc1)S(=O)(=O)c1ccccc1 (configuration not stated)
inactive: growth inhibition [1] -13.9% | growth inhibition [2] -11.4% | viability increase [3] -1.16% | viability [4] 96.2% | viability [5] 81.2% | inhibition [6] 1.82% | RAM network inhibition [7] 3.38%

Cc1occc1C(=O)NC1CCCCCC1
inactive: growth inhibition [1] -17.9% | growth inhibition [2] -9.95% | viability increase [3] -0.64% | viability [4] 95.5% | viability [5] 96.6% | inhibition [6] -0.355% | RAM network inhibition [7] -0.22%

Cc1ccc(N2CC(c3nc4ccccc4[nH]3)CC2=O)c(C)c1 (configuration not stated)
inactive: growth inhibition [1] -14.1% | growth inhibition [2] -17% | viability increase [3] 0.06% | viability [4] 107% | viability [5] 94.4% | inhibition [6] 1.45% | RAM network inhibition [7] 0.01%

O=C(CC(c1ccccc1)c1ccccc1)NCCO
inactive: growth inhibition [1] -6.53% | growth inhibition [2] -4.9% | viability increase [3] 0.49% | viability [4] 100% | viability [5] 96.1% | inhibition [6] 2.24% | RAM network inhibition [7] 5.36%

O=C(NC1CCN(Cc2ccccc2)CC1)c1ccccc1F
inactive: growth inhibition [1] -3.78% | growth inhibition [2] -11.1% | viability increase [3] -1.39% | viability [4] 95% | viability [5] 98.9% | inhibition [6] 2.02% | RAM network inhibition [7] -0.41%

CC(=O)NCC(=O)N(c1ccccc1)C1(C(=O)NC2CCCCC2)CCCCC1
inactive: growth inhibition [1] -3.84% | growth inhibition [2] 6.72% | viability increase [3] -2.01% | viability [4] 103% | viability [5] 98.3% | inhibition [6] 0.165% | RAM network inhibition [7] -0.7%

CCCCNC(=O)Nc1ccc(Br)cn1
inactive: growth inhibition [1] -8.62% | growth inhibition [2] 4.73% | viability increase [3] -1.6% | viability [4] 97.6% | viability [5] 96% | inhibition [6] 0.485% | RAM network inhibition [7] 6.6%

CCCS(=O)(=O)c1nc(S(=O)(=O)c2ccc(C)cc2)c(NCCCN2CCOCC2)s1
inactive: growth inhibition [1] 0.84% | growth inhibition [2] -0.48% | viability increase [3] -1.8% | viability [4] 91.8% | viability [5] 99.9% | inhibition [6] 0.475% | RAM network inhibition [7] 5.15%

CCOC(=O)c1ccccc1NC(=O)CN(c1cccc(OC)c1)S(C)(=O)=O
inactive: growth inhibition [1] -7.1% | growth inhibition [2] -3.34% | viability increase [3] -5.04% | viability [4] 91.7% | viability [5] 83.3% | inhibition [6] 1.65% | RAM network inhibition [7] 4.56%

C/C(NCCN1CCOCC1)=C(\C#N)C(N)=O
inactive: growth inhibition [1] -3.8% | growth inhibition [2] -6.1% | viability increase [3] -0.51% | viability [4] 105% | viability [5] 97.6% | inhibition [6] 0.795% | RAM network inhibition [7] 7.19%

CCOc1ccc(C2C(C#N)=C(N)SC(N)=C2C#N)cc1OCC
inactive: growth inhibition [1] 12.6% | growth inhibition [2] -4.33% | viability increase [3] -0.77% | viability [4] 103% | viability [5] 91.5% | inhibition [6] 0.96% | RAM network inhibition [7] 7.43%

Cc1cccc(C(=O)Nc2cc(=O)n(C)c(=O)n2C)c1
inactive: growth inhibition [1] -14.2% | growth inhibition [2] -21.9% | viability increase [3] -0.85% | viability [4] 105% | viability [5] 92.4% | inhibition [6] 0.905% | RAM network inhibition [7] 1.04%

CCOc1ccc(N(CC(=O)N2CCc3ccccc32)S(=O)(=O)c2c(C)noc2C)cc1
inactive: growth inhibition [1] -1.81% | growth inhibition [2] 10.1% | viability increase [3] -5.12% | viability [4] 65.7% | viability [5] 59.2% | inhibition [6] 3.63% | RAM network inhibition [7] 2.47%

CCOC(=O)CC1C(=O)NCCN1C(=O)c1cc2c(=O)n3ccccc3nc2s1 (configuration not stated)
inactive: growth inhibition [1] -13.7% | growth inhibition [2] 0.575% | viability increase [3] 1.22% | viability [4] 95.3% | viability [5] 95.5% | inhibition [6] 1% | RAM network inhibition [7] 6.8%

Cn1c(NC(=O)C2CCCO2)cc(=O)n(C)c1=O (configuration not stated)
inactive: growth inhibition [1] 0.76% | growth inhibition [2] 1.36% | viability increase [3] -0.7% | viability [4] 103% | viability [5] 99.8% | inhibition [6] 0.565% | RAM network inhibition [7] -0.47%

Cc1ccc(C)c(NC(=O)CS(=O)(=O)c2c[nH]c3ccccc23)c1
inactive: growth inhibition [1] -9.01% | growth inhibition [2] -31.9% | viability increase [3] -2.95% | viability [4] 96.5% | viability [5] 93.5% | inhibition [6] 2.13% | RAM network inhibition [7] -0.27%

CCSc1nnc(-c2ccc(Cl)cc2Cl)o1
inactive: growth inhibition [1] -10.3% | growth inhibition [2] -5.92% | viability increase [3] -5.13% | viability [4] 83.5% | viability [5] 85.4% | inhibition [6] 1.65% | RAM network inhibition [7] 2.2%

COc1ccc(NC(=O)C2CCN(C(=O)c3ccccc3)CC2)c(OC)c1
inactive: growth inhibition [1] 9.86% | growth inhibition [2] -0.9% | viability increase [3] -2.96% | viability [4] 95.8% | viability [5] 94.8% | inhibition [6] 2.57% | RAM network inhibition [7] 3.44%

O=C(OCCCCN1C(=O)c2ccccc2C1=O)c1ccc(S(=O)(=O)N2CCCC2)cc1
inactive: growth inhibition [1] -11.7% | growth inhibition [2] -0.405% | viability increase [3] 0.28% | viability [4] 101% | viability [5] 100% | inhibition [6] 1.85% | RAM network inhibition [7] 4.52%

CCOc1ccc(NC(=O)N(C2CCCCC2)C2CCN(C(C)=O)CC2)cc1
inactive: growth inhibition [1] -8.37% | growth inhibition [2] 6.87% | viability increase [3] -0.8% | viability [4] 102% | viability [5] 100% | inhibition [6] 0.795% | RAM network inhibition [7] 3.05%

COC(=O)CN1C(=O)C(O)(CC(=O)c2ccc(Br)cc2)c2ccccc21 (configuration not stated)
inactive: growth inhibition [1] 5.54% | growth inhibition [2] 11.5% | viability increase [3] -2.96% | viability [4] 92.4% | viability [5] 96.6% | inhibition [6] 0.785% | RAM network inhibition [7] 3.19%

Cc1cc(C)nc(NS(=O)(=O)c2ccc(NC(=O)c3ccco3)cc2)n1
inactive: growth inhibition [1] -5.44% | growth inhibition [2] -11.7% | viability increase [3] -1.87% | viability [4] 100% | viability [5] 95.9% | inhibition [6] 0.26% | RAM network inhibition [7] 2.44%

CCSc1nnc2c(n1)[nH]c1c(C)cccc12
inactive: growth inhibition [1] -6.89% | growth inhibition [2] -1.28% | viability increase [3] -5.1% | viability [4] 47.9% | viability [5] 65.5% | inhibition [6] 4% | RAM network inhibition [7] 4.68%

Cc1nc2ncnn2c(C)c1Cc1ccc(Cl)cc1F
inactive: growth inhibition [1] -9.96% | growth inhibition [2] -18.8% | viability increase [3] -1.72% | viability [4] 95.7% | viability [5] 92.2% | inhibition [6] 0.26% | RAM network inhibition [7] 6.16%

CCCCCn1c(=O)[nH]c2cc(C(=O)NCCCN3CCC(C)CC3)ccc2c1=O
inactive: growth inhibition [1] -6.26% | growth inhibition [2] 3.06% | viability increase [3] -6.38% | viability [4] 56.6% | viability [5] 61.9% | inhibition [6] 0.015% | RAM network inhibition [7] 3.34%

O=C(NCCN1CCOCC1)c1ccc(CS(=O)(=O)c2ccc(Br)cc2)o1
inactive: growth inhibition [1] 0.315% | growth inhibition [2] -7.27% | viability increase [3] -1.79% | viability [4] 99.5% | viability [5] 97.6% | inhibition [6] 1.31% | RAM network inhibition [7] 3.72%

COc1ccc(CCNC(=O)CCNS(=O)(=O)c2cccc3nsnc23)cc1OC
inactive: growth inhibition [1] -2.13% | growth inhibition [2] -8.7% | viability increase [3] -4.88% | viability [4] 86.5% | viability [5] 97.2% | inhibition [6] 0.305% | RAM network inhibition [7] 1.25%

Cc1ccccc1N1C(=O)C(Cl)=C(N2CCN(c3ccccc3)CC2)C1=O
inactive: growth inhibition [1] -5.42% | growth inhibition [2] -12.1% | viability increase [3] -2.29% | viability [4] 101% | viability [5] 109% | inhibition [6] 0.515% | RAM network inhibition [7] 1.87%

CCOc1ccc(C2C(C(=O)NC)=C(C)Nc3nc4ccccc4n32)cc1OC (configuration not stated)
inactive: growth inhibition [1] -4.37% | growth inhibition [2] -0.94% | viability increase [3] 0.24% | viability [4] 98.8% | viability [5] 103% | inhibition [6] 1.18% | RAM network inhibition [7] 2.01%

Cc1ccnc(N2C(=O)c3ccccc3C2Nc2ccc3c(c2)OCCO3)c1 (configuration not stated)
inactive: growth inhibition [1] -12.4% | growth inhibition [2] 3.42% | viability increase [3] 1.16% | viability [4] 99.7% | viability [5] 90.1% | inhibition [6] 0.135% | RAM network inhibition [7] 3.93%

CCOC(=O)c1ccc(N2C(=O)C3ON(c4ccccc4)C(c4ccco4)C3C2=O)cc1 (configuration not stated)
inactive: growth inhibition [1] -17.9% | growth inhibition [2] 5.19% | viability increase [3] -4.17% | viability [4] 102% | viability [5] 93.4% | inhibition [6] 1.73% | RAM network inhibition [7] 4.07%

Cc1cc(C(=O)N2CCN(S(C)(=O)=O)CC2)cs1
inactive: growth inhibition [1] -7.07% | growth inhibition [2] -12.8% | viability increase [3] -1.25% | viability [4] 94.5% | viability [5] 88.9% | inhibition [6] 1.6% | RAM network inhibition [7] -0.04%

CCOc1ccc2nc(N3CCCC(C(=O)NCCCN4CCOCC4)C3)sc2c1 (configuration not stated)
inactive: growth inhibition [1] -10.1% | growth inhibition [2] -15.6% | viability increase [3] -2.55% | viability [4] 86.3% | viability [5] 92.8% | inhibition [6] 1.36% | RAM network inhibition [7] 0.52%

Source: PubChem BioAssay
